Experimental data from ChEMBL document CHEMBL4270554, “Discovery of the cancer cell selective dual acting anti-cancer agent (Z)-2-(1H-indol-3-yl)-3-(isoquinolin-5-yl)acrylonitrile (A131)” (Eur J Med Chem, 2018).
Activity calls are given as the source filed them. The rule behind the calls is not given here.

How the values were obtained:
hTERT-BJ [1] = assay: Induction of autophagy in human hTERT-BJ cells transformed with hTert, small t, shRNAs against p53 and pRb and H-RasV12-ER assessed as increase in LC3-2 to LC3-1 ratio at 5 uM after 24 hrs by immunoblot analysis relative to control; type: functional
Method in brief: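 Fully transformed BJ fibroblasts (hTert, small t, shRNAs to p53 and pRb, H-RasV12-ER) grown at 37 °C, 5% CO2 in 10% FBS medium; treated 24 h at 5 μM. Triton lysis, 14% SDS-PAGE, LC3 immunoblot; LC3-II/LC3-I band ratio relative to DMSO-treated control, under 2-fold induction deemed insignificant.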

hTERT-BJ [2] = assay: Inhibition of mitotic progression in human hTERT-BJ cells transformed with hTert, small t, shRNAs against p53 and pRb and H-RasV12-ER assessed as increase in phosphorylated histone H3 (Ser10) level at 5 uM after 24 hrs by immunoblot analysis relative to control; type: functional
Method in brief: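 Fully transformed BJ fibroblasts (hTert, small t, shRNAs to p53 and pRb, H-RasV12-ER) treated 24 h at 5 μM. Immunoblot protocol as for HeLa. pH3 (Ser10) band intensity expressed as fold of DMSO control; under 2-fold counted as insignificant.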

hTERT-BJ [3] = assay: Cell cycle arrest in human hTERT-BJ cells transformed with hTert, small t, shRNAs against p53 and pRb and H-RasV12-ER assessed as accumulation at sub-G1 phase at 5 uM after 48 hrs; type: functional, cell-based
Method in brief: (§1)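 Isogenic normal and fully transformed BJ fibroblasts (hTert, small t, shRNAs to p53 and pRb, H-RasV12-ER) exposed to 5 μM for 48 h. Percentage of cells in sub-G1 phase determined as a cell death measure.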

BJ [4] = assay: Cell cycle arrest in human BJ cells assessed as accumulation at sub-G1 phase at 5 uM after 48 hrs; type: cell-based; method in brief: as §1
HeLa [5] = assay: Induction of mitotic arrest in human HeLa cells assessed as formation of disorganized spindles at 15 to 25 uM after 6 hrs by DAPI staining-based immunofluorescence analysis; type: functional, cell-based
HeLa [6] = assay: Induction of mitotic arrest in human HeLa cells assessed as formation of disorganized spindles at 2.5 uM after 6 hrs by DAPI staining-based immunofluorescence analysis; type: functional, cell-based
HeLa [7] = assay: Induction of mitotic arrest in human HeLa cells expressing GFP-tagged tubulin assessed as appearance of large vacuole like structures that filled out cytoplasmic area at 2.5 uM after 20 hrs by microscopic method; type: functional, cell-based
Method in brief: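 HeLa cells stably expressing GFP-tubulin exposed to compound or DMSO for 20 h. Cytoplasmic vacuole-like structures and mitotic arrest examined by high-resolution microscopy.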

HeLa [8] = assay: Induction of mitotic arrest in human HeLa cells assessed as formation of misaligned chromosomes at 2.5 uM after 6 hrs by DAPI staining-based immunofluorescence analysis; type: functional, cell-based
HeLa [9] = assay: Induction of mitotic arrest in human HeLa cells assessed as formation of misaligned chromosomes at 15 to 25 uM after 6 hrs by DAPI staining-based immunofluorescence analysis; type: functional, cell-based
HeLa [10] = assay: Inhibition of mitotic progression in human HeLa cells assessed as upregulation of phosphorylated histone H3 (Ser10) level after 6 hrs by immunoblot analysis; type: functional, cell-based
Method in brief: (§2)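 HeLa cells treated 6 h with 0.625–10 μM test agent or chloroquine (1.25–100 μM), or DMSO. Lysis in 1% Triton buffer (pH 8.0) with protease and phosphatase inhibitors, 14% SDS-PAGE, immunoblot for LC3, pH3 (Ser10) and β-actin. Band intensity ratios (LC3-II/LC3-I; pH3) expressed relative to DMSO control.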

HeLa [11] = assay: Induction of autophagy in human HeLa cells assessed as increase in LC3 puncta at 2.5 uM after 6 hrs by DAPI staining-based immunofluorescence microscopy; type: functional, cell-based
Method in brief: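 HeLa cells exposed to compound or DMSO for 6 h, then immunostained for LC3 with DAPI nuclear counterstain. Puncta formation scored by fluorescence imaging as a read-out of LC3-II.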

BJ [12] = assay: Induction of apoptosis in human BJ cells transformed with hTert, small t, shRNAs against p53 and pRb and H-RasV12-ER assessed as activation of caspase-3/7 up to 5 uM after 48 hrs by caspase-Glo 3/7 luminescent assay; type: functional, cell-based
Method in brief: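 Normal and transformed BJ cells treated 48 h across a concentration series. Caspase-3/7 activity by Caspase-Glo 3/7 luminescence, normalized to viable cell number from MTT. Mean ± S.D., n=3; two-tailed unpaired t tests.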

HeLa [13] = assay: Induction of autophagy in human HeLa cells assessed as increase in LC3-2 levels after 6 hrs by immunoblot analysis; type: functional, cell-based; method in brief: as §2
HeLa [14] = assay: Inhibition of colony formation in human HeLa cells after 7 days by plate colony counting method; type: functional, cell-based
HCT-15 = assay: Antitumor activity against human HCT15 cells xenografted in BALB/c athymic nu/nu mouse assessed as tumor growth inhibition at 60 mg/kg, iv bid administered every 4 days; type: functional, organism-based
Method in brief: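 Female BALB/c nu/nu mice bearing subcutaneous HCT15 xenografts (groups of 6). Paclitaxel 60 mg/kg given via tail vein twice every 4 days in ethanol:Tween 80:5% glucose (5:15:80). Tumor volumes tracked; mean ± SEM, two-way ANOVA vs vehicle.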

[15] = Half life in pooled male rat liver microsomes at 3 uM preincubated for 5 mins followed by NADPH addition measured after 45 mins by LC-MS/MS method; type: ADME, microsome
Method in brief: (§3)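 Pooled female or male rat liver microsomes (0.3 mg protein/mL) with 3 μM substrate in 0.1 M phosphate buffer pH 7.4, pre-incubated 5 min at 37 °C, started with 1 mM NADPH. Samples at 0-45 min quenched in cold acetonitrile with internal standard, analysed by LC-MS/MS. Triplicates; midazolam positive control, no-NADPH negative control.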

[16] = Half life in pooled female rat liver microsomes at 3 uM preincubated for 5 mins followed by NADPH addition measured after 45 mins by LC-MS/MS method; type: ADME, microsome; method in brief: as §3
[17] = Intrinsic clearance in pooled male rat liver microsomes assessed per mg protein at 3 uM preincubated for 5 mins followed by NADPH addition measured after 45 mins by LC-MS/MS method; type: ADME, microsome; settings: read-out: CLH
Method in brief: (§4)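 Pooled female or male rat liver microsomes (0.3 mg protein/mL) with substrate at final 3 μM in 0.1 M phosphate pH 7.4. Pre-incubated 5 min at 37 °C, then started with NADPH (final 1 mM). Sampled at 0–45 min in triplicate, quenched with cold acetonitrile plus internal standard. Parent measured by LC-MS/MS. Midazolam as positive control; no-NADPH negative control.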

[18] = Intrinsic clearance in pooled female rat liver microsomes assessed per mg protein at 3 uM preincubated for 5 mins followed by NADPH addition measured after 45 mins by LC-MS/MS method; type: ADME, microsome; settings: read-out: CLH; method in brief: as §4

| Structure (SMILES) | fold change (FC) (hTERT-BJ [1]) | fold change (FC) (hTERT-BJ [2]) | also measured |
| --- | --- | --- | --- |
| COc1ccc2c(/C(C#N)=C/c3cccc4cnccc34)c[nH]c2c1 | 2.6 | 4.3 |  |
| N#C/C(=C\c1cccc2cnccc12)c1c[nH]c2ccc(CN3CCCC3)cc12 | 3.3 | 1 |  |
| Cn1cc(/C(C#N)=C/c2cccc3cnccc23)c2ccccc21 | 1.6 | 1.1 |  |
| N#C/C(=C\c1cccc2cnccc12)c1c[nH]c2cccc(Br)c12 | 0.5 | 1.1 |  |
| N#C/C(=C\c1cccnc1)c1c[nH]c2ccccc12 | 1.1 | 1.2 |  |
| N#C/C(=C\c1cccc2cnccc12)c1c[nH]c2cc(CN3CCCC3)ccc12 | 5.7 | 1.1 |  |
| NC(=O)/C(=C\c1cccc2cnccc12)c1c[nH]c2ccccc12 | 0.6 | 1.3 |  |
| N#C/C(=C\c1cncc2ccccc12)c1c[nH]c2ccccc12 | 0.7 | 1.3 | Activity (hTERT-BJ [3]): inactive; Activity (BJ [4]): Non-Toxic |
| N#C/C(=C\c1cccc2cnccc12)c1c[nH]c2c(CN3CCCC3)cccc12 | 3.7 | 0.8 |  |
| N#C/C(=C\c1cccc2cnccc12)c1c[nH]c2ccccc12 |  |  | Activity (HeLa [5]): Active; Activity (HeLa [6]): Active; Activity (HeLa [7]): Active; Activity (HeLa [8]): Active; Activity (HeLa [9]): Active; Activity (hTERT-BJ [3]): Active; inhibition (HeLa [10]): Dose-dependent effect; Activity (HeLa [11]): Active; Activity (BJ [12]): Active; Activity (HeLa [13]): Dose-dependent effect; Activity (HeLa [14]): Dose-dependent effect |
| COCCOc1ccc2[nH]cc(/C(C#N)=C/c3cccc4cnccc34)c2c1 | 3.2 | 1.6 | Activity (hTERT-BJ [3]): inactive; Activity (BJ [4]): Non-Toxic |
| CC(=O)O[C@H]1C(=O)[C@@]2(C)[C@H]([C@H](OC(=O)c3ccccc3)[C@]3(O)C[C@H](OC(=O)[C@H](O)[C@@H](NC(=O)c4ccccc4)c4ccccc4)C(C)=C1C3(C)C)[C@]1(OC(C)=O)CO[C@@H]1C[C@@H]2O |  |  | TGI (HCT-15): inactive |
| C(=C\c1c[nH]c2ccccc12)/c1cccc2cnccc12 | 5.4 | 1.3 | Activity (hTERT-BJ [3]): inactive; Activity (BJ [4]): Non-Toxic |
| Cc1[nH]c2ccccc2c1/C(C#N)=C/c1cccc2cnccc12 | 0.7 | 1.1 |  |
| N#C/C(=C\c1cccc2cnccc12)c1c[nH]c2ccc(OCCCN3CCCC3)cc12 | 6 | 0.9 | Activity (hTERT-BJ [3]): inactive; Activity (BJ [4]): Non-Toxic |
| COc1ccc2[nH]cc(/C(C#N)=C/c3cccc4cnccc34)c2c1 | 3.2 | 3 | half-life at 3 µM [15]: 21.8 min; half-life at 3 µM [16]: 33.4 min; microsomal CLint at 3 µM [17]: 106 µL/min/mg; microsomal CLint at 3 µM [18]: 66 µL/min/mg |
| N#C/C(=C\c1cccc2cnccc12)c1c[nH]c2ccc([N+](=O)[O-])cc12 | 0.6 | 0.9 |  |
| CC(=O)Nc1ccc2[nH]cc(/C(C#N)=C/c3cccc4cnccc34)c2c1 | 0.5 | 1.2 |  |
